Data taken from ChEMBL document CHEMBL4138041, “Synthesis and biological activity evaluation of novel peroxo-bridged derivatives as potential anti-hepatitis B virus agents” (Medchemcomm, 2017).
≈ marks a conversion by molar mass, not a printed value.

How the values were obtained:
HepG2 2.2.15 = experiment: (§1) Cytotoxicity against human HepG2.2.15 cells after 4 days by MTS assay; assay type: cell-based; conditions: hepg2 2.2.15, 96 h
Summary of the method: (§2)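 HepG2.2.15 cells seeded at 1.0×10^5 cells/mL, grown 24 h at 37 °C in 5% CO2, then exposed to various concentrations (ethanol-dissolved) for 4 days. Medium removed and MTS added for 3 h at 37 °C. Absorbance read at 490 nm. % inhibition = (1 − sample OD/untreated control OD)×100.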

Hepatitis B virus [1] = experiment: Antiviral activity against Hepatitis B virus infected in human HepG2.2.15 cells assessed as inhibition of HBsAg secretion at 3.13 ug/ml after 4 days by ELISA relative to control; assay type: functional; conditions: HepG2.2.15, 96 h
Summary of the method: (§3)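 HepG2.2.15 cells in DMEM with nonessential amino acids, sodium pyruvate and 10% heat-inactivated FBS, 37 °C, 5% CO2, seeded at 1.0×10^5 cells/mL. Treated at 3.13 µg/mL for 4 or 8 days. Cleared supernatant stored at -20 °C, then HBsAg/HBeAg measured by ELISA, OD 450 nm. % inhibition = (1 − sample OD/untreated control OD)×100.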

Hepatitis B virus [2] = experiment: Antiviral activity against Hepatitis B virus infected in human HepG2.2.15 cells assessed as inhibition of HBeAg secretion at 3.13 ug/ml after 4 days by ELISA relative to control; assay type: functional; conditions: HepG2.2.15, 96 h; summary of the method: as §3
Hepatitis B virus [3] = experiment: Antiviral activity against Hepatitis B virus infected in human HepG2.2.15 cells assessed as inhibition of HBsAg secretion at 3.13 ug/ml after 8 days by ELISA relative to control; assay type: functional; conditions: HepG2.2.15, 192 h; summary of the method: as §3
Hepatitis B virus [4] = experiment: Antiviral activity against Hepatitis B virus infected in human HepG2.2.15 cells assessed as inhibition of HBeAg secretion at 3.13 ug/ml after 8 days by ELISA relative to control; assay type: functional; conditions: HepG2.2.15, 192 h; summary of the method: as §3
[5] = as §1; assay type: cell-based, HepG2 2.2.15; conditions: HepG2.2.15 cells, read-out: TC50; summary of the method: as §2
Hepatitis B virus [6] = experiment: Antiviral activity against Hepatitis B virus infected in human HepG2.2.15 cells assessed as inhibition of HBsAg secretion after 4 days by ELISA; assay type: functional, organism-based; conditions: HepG2.2.15, 96 h
Summary of the method: (§4)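 HepG2.2.15 cells kept as monolayers in DMEM with nonessential amino acids, sodium pyruvate and 10% heat-inactivated FBS, 37 °C, 5% CO2. Seeded at 1.0×10^5 cells/mL in 96-well plates and exposed to a range of concentrations (ethanol-dissolved) for 4 or 8 days. Supernatant HBsAg/HBeAg measured by ELISA at 450 nm. % inhibition = (1 − sample OD/untreated control OD)×100.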

Hepatitis B virus [7] = experiment: Antiviral activity against Hepatitis B virus infected in human HepG2.2.15 cells assessed as inhibition of HBeAg secretion after 4 days by ELISA; assay type: functional, organism-based; conditions: HepG2.2.15, 96 h; summary of the method: as §4
Hepatitis B virus [8] = experiment: Antiviral activity against Hepatitis B virus infected in human HepG2.2.15 cells assessed as inhibition of HBsAg secretion after 8 days by ELISA; assay type: functional, organism-based; conditions: HepG2.2.15, 192 h; summary of the method: as §4
Hepatitis B virus [9] = experiment: Antiviral activity against Hepatitis B virus infected in human HepG2.2.15 cells assessed as inhibition of HBeAg secretion after 8 days by ELISA; assay type: functional, organism-based; conditions: HepG2.2.15, 192 h; summary of the method: as §4
[10] = Therapeutic index, ratio of TC50 for human HepG2.2.15 cells to IC50 for Hepatitis B virus infected in human HepG2.2.15 cells assessed as inhibition of HBsAg secretion after 4 days; assay type: toxicity, cell-based; conditions: read-out: TI
[11] = Therapeutic index, ratio of TC50 for human HepG2.2.15 cells to IC50 for Hepatitis B virus infected in human HepG2.2.15 cells assessed as inhibition of HBeAg secretion after 4 days; assay type: toxicity, cell-based; conditions: read-out: TI
[12] = Therapeutic index, ratio of TC50 for human HepG2.2.15 cells to IC50 for Hepatitis B virus infected in human HepG2.2.15 cells assessed as inhibition of HBsAg secretion after 8 days; assay type: toxicity, cell-based; conditions: read-out: TI
[13] = Therapeutic index, ratio of TC50 for human HepG2.2.15 cells to IC50 for Hepatitis B virus infected in human HepG2.2.15 cells assessed as inhibition of HBeAg secretion after 8 days; assay type: toxicity, cell-based; conditions: read-out: TI
[14] = Acute toxicity in ICR mouse assessed as mortality rate at 1000 mg/kg, ip measured up to 14 days relative to control; assay type: organism-based; conditions: in vivo
Summary of the method: (§5)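 Kunming mice of both sexes, 18-22 g, six groups of six matched for weight and size, single intraperitoneal injection at 56, 178, 350, 422, 750 or 1000 mg/kg. General behaviour observed at 1, 4 and 24 h, then followed up to 14 days for behaviour, toxic effects and mortality. LD50 with 95% confidence interval derived from the dose groups.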

[15] = Acute toxicity in ICR mouse assessed as mortality rate at 750 mg/kg, ip measured up to 14 days relative to control; assay type: organism-based; conditions: in vivo; summary of the method: as §5
[16] = Acute toxicity in ICR mouse assessed as mortality rate at 422 mg/kg, ip measured up to 14 days relative to control; assay type: organism-based; conditions: in vivo; summary of the method: as §5
[17] = Acute toxicity in ICR mouse assessed as mortality rate at 178 mg/kg, ip measured up to 14 days relative to control; assay type: organism-based; conditions: in vivo; summary of the method: as §5

For CC(=O)O[C@H]1CC[C@]2(C)[C@H]3CC[C@]4(C)[C@@H]([C@H](C)CCCC(C)C)CC[C@H]4[C@@]34C=C[C@@]2(C1)OO4, the Activity (HepG2 2.2.15) was “Dose-dependent effect”, the inhibition at 3.13 µg/mL (Hepatitis B virus [1]) was 13% and the inhibition at 3.13 µg/mL (Hepatitis B virus [2]) was 3.51%. It also gave an inhibition at 3.13 µg/mL (Hepatitis B virus [3]) of 13.8% and an inhibition at 3.13 µg/mL (Hepatitis B virus [4]) of 7.56%.

For CCC(CC[C@@H](C)[C@H]1CC[C@@H]2[C@]1(C)CC[C@H]1[C@]23C=C[C@@]2(C[C@@H](O)CC[C@]12C)OO3)C(C)C (some centres not stated), the Activity (HepG2 2.2.15) was “Dose-dependent effect”, the inhibition at 3.13 µg/mL (Hepatitis B virus [1]) was 19% and the inhibition at 3.13 µg/mL (Hepatitis B virus [2]) was 2.88%. It also gave an inhibition at 3.13 µg/mL (Hepatitis B virus [3]) of 20% and an inhibition at 3.13 µg/mL (Hepatitis B virus [4]) of 10.3%.

For CC(C)CCC[C@@H](C)[C@H]1CC[C@@H]2[C@]1(C)CC[C@H]1[C@]23C=C[C@@]2(CC(=O)CC[C@]12C)OO3, the CC50 at 96 h [5] was 10.2 µg/mL (≈ 24.7 µM), the Activity (HepG2 2.2.15) was “Dose-dependent effect” and the inhibition at 3.13 µg/mL (Hepatitis B virus [1]) was 72.3%. It also gave an inhibition at 3.13 µg/mL (Hepatitis B virus [2]) of 54.1%, an inhibition at 3.13 µg/mL (Hepatitis B virus [3]) of 77.5% and an inhibition at 3.13 µg/mL (Hepatitis B virus [4]) of 58.7%. The IC50 (Hepatitis B virus [6]) was 1.78 µg/mL (≈ 4.29 µM), the IC50 (Hepatitis B virus [7]) was 1.86 µg/mL (≈ 4.49 µM) and the IC50 (Hepatitis B virus [8]) was 2.59 µg/mL (≈ 6.25 µM). The IC50 (Hepatitis B virus [9]) was 2.95 µg/mL (≈ 7.11 µM), the selectivity ratio at 96 h [10] was 5.79 and the selectivity ratio at 96 h [11] was 5.51. It also gave a selectivity ratio at 192 h [12] of 3.4, a selectivity ratio at 192 h [13] of 3.47 and a mortality at 336 h [14] of 100%. The mortality at 336 h [15] was 100%, the mortality at 336 h [16] was 67% and the mortality at 336 h [17] was 0%.

Nc1ccn([C@H]2CS[C@@H](CO)O2)c(=O)n1 showed an inhibition at 3.13 µg/mL (Hepatitis B virus [1]) of 5.68%, an inhibition at 3.13 µg/mL (Hepatitis B virus [2]) of 4.94% and an inhibition at 3.13 µg/mL (Hepatitis B virus [3]) of -0.44%. It also gave an inhibition at 3.13 µg/mL (Hepatitis B virus [4]) of -9.22%.

With CC(C)CCC[C@@H](C)[C@H]1CC[C@@H]2[C@]1(C)CC[C@H]1[C@]23C=C[C@@]2(C[C@@H](O)CC[C@]12C)OO3 the Activity (HepG2 2.2.15) was “Dose-dependent effect”, the inhibition at 3.13 µg/mL (Hepatitis B virus [1]) was 1.2% and the inhibition at 3.13 µg/mL (Hepatitis B virus [2]) was 1.35%. For the same molecule, the inhibition at 3.13 µg/mL (Hepatitis B virus [3]) was 1.56% and the inhibition at 3.13 µg/mL (Hepatitis B virus [4]) was 2.55%.

In the case of CCC(CC[C@@H](C)[C@H]1CC[C@@H]2[C@]1(C)CC[C@H]1[C@]23C=C[C@@]2(C[C@@H](OC(C)=O)CC[C@]12C)OO3)C(C)C (some centres not stated), the Activity (HepG2 2.2.15) was “Dose-dependent effect”, the inhibition at 3.13 µg/mL (Hepatitis B virus [1]) was 26.7% and the inhibition at 3.13 µg/mL (Hepatitis B virus [2]) was 25.6%. It also gave an inhibition at 3.13 µg/mL (Hepatitis B virus [3]) of 28.8% and an inhibition at 3.13 µg/mL (Hepatitis B virus [4]) of 25.8%.

For CCC(CC[C@@H](C)[C@H]1CC[C@@H]2[C@]1(C)CC[C@H]1[C@]23C=C[C@@]2(CC(=O)CC[C@]12C)OO3)C(C)C (some centres not stated), the Activity (HepG2 2.2.15) was “Dose-dependent effect”, the inhibition at 3.13 µg/mL (Hepatitis B virus [1]) was 1.91% and the inhibition at 3.13 µg/mL (Hepatitis B virus [2]) was 3.28%. It also gave an inhibition at 3.13 µg/mL (Hepatitis B virus [3]) of 5.7% and an inhibition at 3.13 µg/mL (Hepatitis B virus [4]) of 2.36%.
